Activity calls are given as the source filed them.
Assays:
Staphylococcus aureus [1] = test: Antibacterial activity against methicillin-resistant Staphylococcus aureus clinical isolate 1-may after 16 to 20 hrs by broth microdilution method; format: functional
Method in brief: (§1)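 CLSI broth microdilution in Mueller-Hinton broth. A 4-6 h culture was diluted to about 10⁶ CFU/mL and mixed 1:1 with compound dilutions prepared at 256 to 0.5 µg/mL from aqueous stocks. Plates were incubated at 37 °C for 16-20 h and read visually for MIC. Each concentration was run in duplicate, and the experiment was repeated at least twice. Vancomycin and meropenem were comparators.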

Staphylococcus aureus [2] = test: Antibacterial activity against methicillin-resistant Staphylococcus aureus clinical isolate 1207007 after 16 to 20 hrs by broth microdilution method; format: functional; method in brief: as §1
Escherichia coli [3] = test: Antibacterial activity against drug-resistant NDM1 producing Escherichia coli clinical isolate 1460 after 16 to 20 hrs by broth microdilution method; format: functional; method in brief: as §1
Klebsiella pneumoniae [4] = test: Antibacterial activity against drug-resistant carbapenemase producing Klebsiella pneumoniae clinical isolate KP-14-2 after 16 to 20 hrs by broth microdilution method; format: functional; method in brief: as §1
Klebsiella pneumoniae [5] = test: Antibacterial activity against drug-resistant carbapenemase producing Klebsiella pneumoniae clinical isolate KP-13-55 after 16 to 20 hrs by broth microdilution method; format: functional; method in brief: as §1
Escherichia coli [6] = test: Antibacterial activity against drug-resistant NDM1 producing Escherichia coli clinical isolate CF-15-61 after 16 to 20 hrs by broth microdilution method; format: functional; method in brief: as §1
Escherichia coli [7] = test: Induction of inner membrane permeabilization in Escherichia coli ATCC 25922 at 10 to 20 ug/ml measured every 2 mins for 12 mins by propidium iodide staining-based fluorescence assay; format: functional, organism-based
Method in brief: (§2)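 Mid-log cells (~10⁸ CFU/mL) were suspended in PBS (S. aureus) or HEPES/glucose/KCl (E. coli). They were preincubated with propidium iodide for 30 min (S. aureus) or 40 min (E. coli), and baseline fluorescence was read for 8 min. Compound was added to 20 µg/mL final, and fluorescence (ex 535/em 617 nm) was read every 2 min for 12 min.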

Staphylococcus aureus [8] = test: Antibacterial activity against methicillin-resistant Staphylococcus aureus clinical isolate 0906202 after 16 to 20 hrs by broth microdilution method; format: functional; method in brief: as §1
Staphylococcus aureus [9] = test: Antibacterial activity against methicillin-resistant Staphylococcus aureus clinical isolate 0831010 after 16 to 20 hrs by broth microdilution method; format: functional; method in brief: as §1
Escherichia coli [10] = test: Antibacterial activity against drug-resistant NDM1 producing Escherichia coli clinical isolate Ecl-14-59 after 16 to 20 hrs by broth microdilution method; format: functional; method in brief: as §1
Klebsiella pneumoniae [11] = test: Antibacterial activity against drug-resistant carbapenemase producing Klebsiella pneumoniae clinical isolate KP-14-8 after 16 to 20 hrs by broth microdilution method; format: functional; method in brief: as §1
Klebsiella pneumoniae [12] = test: Antibacterial activity against drug-resistant carbapenemase producing Klebsiella pneumoniae clinical isolate KP-13-54 after 16 to 20 hrs by broth microdilution method; format: functional; method in brief: as §1
Staphylococcus aureus [13] = test: Antibacterial activity against methicillin-resistant Staphylococcus aureus clinical isolate 1105183 cono7 after 16 to 20 hrs by broth microdilution method; format: functional; method in brief: as §1
Salmonella enterica = test: Antibacterial activity against Salmonella enterica ATCC 13076 after 16 to 20 hrs by broth microdilution method; format: functional
Method in brief: (§3)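 Broth microdilution per CLSI. Bacteria grown 4-6 h (about 10⁸ CFU/mL), then diluted to about 10⁶ CFU/mL. Medium: Mueller-Hinton broth, except Luria-Bertani broth for E. coli. Compounds in sterile water, twofold series 256-0.5 µg/mL, mixed 1:1 with inoculum, 37 °C for 16-20 h. MIC is the lowest concentration without visible growth. Duplicate wells; experiment repeated at least twice.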

Staphylococcus aureus [14] = test: Antibacterial activity against methicillin-resistant Staphylococcus aureus clinical isolate 20131012632sau after 16 to 20 hrs by broth microdilution method; format: functional; method in brief: as §1
Klebsiella pneumoniae [15] = test: Antibacterial activity against drug-resistant carbapenemase producing Klebsiella pneumoniae clinical isolate KP-14-18 after 16 to 20 hrs by broth microdilution method; format: functional; method in brief: as §1
Staphylococcus aureus [16] = test: Antibacterial activity against methicillin-resistant Staphylococcus aureus clinical isolate 20130911034sau after 16 to 20 hrs by broth microdilution method; format: functional; method in brief: as §1
Klebsiella pneumoniae [17] = test: Antibacterial activity against drug-resistant carbapenemase producing Klebsiella pneumoniae clinical isolate KP-13-45 after 16 to 20 hrs by broth microdilution method; format: functional; method in brief: as §1
Staphylococcus aureus [18] = test: Induction of inner membrane permeabilization in Staphylococcus aureus ATCC 29213 at 10 to 20 ug/ml measured every 2 mins for 12 mins by propidium iodide staining-based fluorescence assay; format: functional, organism-based; method in brief: as §2
Enterococcus faecalis = test: Antibacterial activity against Enterococcus faecalis ATCC 29212 after 16 to 20 hrs by broth microdilution method; format: functional; method in brief: as §3
Escherichia coli [19] = test: Antibacterial activity against Escherichia coli ATCC 25922 after 16 to 20 hrs by broth microdilution method; format: functional; method in brief: as §3
Escherichia coli [20] = test: Antibacterial activity against drug-resistant NDM1 producing Escherichia coli clinical isolate SM-15-84 after 16 to 20 hrs by broth microdilution method; format: functional; method in brief: as §1
Escherichia coli [21] = test: Antibacterial activity against drug-resistant NDM1 producing Escherichia coli clinical isolate Ecl-14-56 after 16 to 20 hrs by broth microdilution method; format: functional; method in brief: as §1
Escherichia coli [22] = test: Antibacterial activity against drug-resistant NDM1 producing Escherichia coli clinical isolate Ecl-14-58 after 16 to 20 hrs by broth microdilution method; format: functional; method in brief: as §1
[23] = Hemolytic activity in sheep RBC after 1 hr; format: ADME, cell-based, Ovis aries, Erythrocyte; conditions: sheep red blood cells (erythrocytes)
Method in brief: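 Sheep red blood cells (150 µL suspension) mixed with 50 µL of compound dilutions (5120-10 µg/mL), 1 h at 37 °C, then centrifuged. Supernatant read at 540 nm. Percent hemolysis calculated relative to RBC-only control (0%) and 0.1% Triton X-100 (100%).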

Klebsiella pneumoniae [24] = test: Antibacterial activity against drug-resistant carbapenemase producing Klebsiella pneumoniae clinical isolate KP-14-5 after 16 to 20 hrs by broth microdilution method; format: functional; method in brief: as §1
Klebsiella pneumoniae [25] = test: Antibacterial activity against drug-resistant carbapenemase producing Klebsiella pneumoniae clinical isolate KP-14-45 after 16 to 20 hrs by broth microdilution method; format: functional; method in brief: as §1
Escherichia coli [26] = test: Antibacterial activity against drug-resistant NDM1 producing Escherichia coli clinical isolate Ecl-13-62 after 16 to 20 hrs by broth microdilution method; format: functional; method in brief: as §1
Escherichia coli [27] = test: Antibacterial activity against drug-resistant NDM1 producing Escherichia coli clinical isolate CF-13-61 after 16 to 20 hrs by broth microdilution method; format: functional; method in brief: as §1
Staphylococcus aureus [28] = test: Antibacterial activity against Staphylococcus aureus ATCC 29213 after 16 to 20 hrs by broth microdilution method; format: functional; method in brief: as §3
Escherichia coli [29] = test: Antibacterial activity against drug-resistant NDM1 producing Escherichia coli clinical isolate EC-14-54 after 16 to 20 hrs by broth microdilution method; format: functional; method in brief: as §1
Staphylococcus aureus [30] = test: Induction of cytoplasmic membrane depolarization in Staphylococcus aureus ATCC 29213 at 10 to 20 ug/ml measured every 2 mins for 12 mins by DiSC35 dye-based fluorescence assay; format: functional, organism-based
Method in brief: (§4)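 Mid-log cells (~10⁸ CFU/mL) were suspended in PBS (S. aureus) or HEPES/glucose/KCl with EDTA (E. coli). They were preloaded with DiSC3(5) for 30 min (S. aureus) or 40 min (E. coli), and baseline fluorescence was read for 8 min. Compound was added to 20 µg/mL final, and fluorescence (ex 622/em 670 nm) was read every 2 min for 12 min. Water served as control.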

Staphylococcus aureus [31] = test: Antibacterial activity against methicillin-resistant Staphylococcus aureus clinical isolate 1208143 after 16 to 20 hrs by broth microdilution method; format: functional; method in brief: as §1
Klebsiella pneumoniae [32] = test: Antibacterial activity against drug-resistant carbapenemase producing Klebsiella pneumoniae clinical isolate KP-14-3 after 16 to 20 hrs by broth microdilution method; format: functional; method in brief: as §1
Klebsiella pneumoniae [33] = test: Antibacterial activity against drug-resistant carbapenemase producing Klebsiella pneumoniae clinical isolate KP-14-1 after 16 to 20 hrs by broth microdilution method; format: functional; method in brief: as §1
Escherichia coli [34] = test: Antibacterial activity against drug-resistant NDM1 producing Escherichia coli clinical isolate EC-13-49 after 16 to 20 hrs by broth microdilution method; format: functional; method in brief: as §1
Escherichia coli [35] = test: Antibacterial activity against drug-resistant NDM1 producing Escherichia coli clinical isolate KP-13-58 after 16 to 20 hrs by broth microdilution method; format: functional; method in brief: as §1
Staphylococcus aureus [36] = test: Antibacterial activity against methicillin-resistant Staphylococcus aureus clinical isolate 1104060 after 16 to 20 hrs by broth microdilution method; format: functional; method in brief: as §1
Klebsiella pneumoniae [37] = test: Antibacterial activity against drug-resistant carbapenemase producing Klebsiella pneumoniae clinical isolate KP-14-4 after 16 to 20 hrs by broth microdilution method; format: functional; method in brief: as §1
Escherichia coli [38] = test: Induction of cytoplasmic membrane depolarization in Escherichia coli ATCC 25922 at 10 to 20 ug/ml measured every 2 mins for 12 mins by DiSC35 dye-based fluorescence assay; format: functional, organism-based; method in brief: as §4
Klebsiella pneumoniae [39] = test: Antibacterial activity against drug-resistant carbapenemase producing Klebsiella pneumoniae clinical isolate EC-13-23 after 16 to 20 hrs by broth microdilution method; format: functional; method in brief: as §1
Escherichia coli [40] = test: Antibacterial activity against drug-resistant NDM1 producing Escherichia coli clinical isolate EA-14-61 after 16 to 20 hrs by broth microdilution method; format: functional; method in brief: as §1

CCCCCCCC[N+](C)(C)CC(=O)Nc1ccc(C(=O)/C=C/c2ccc3ccccc3c2)cc1.[Cl-]
2 µg/mL: MIC (Staphylococcus aureus [1]) | MIC (Staphylococcus aureus [2]) | MIC (Enterococcus faecalis) | MIC (Staphylococcus aureus [28]) | MIC (Staphylococcus aureus [31]) | MIC (Escherichia coli [35])
1 µg/mL: MIC (Staphylococcus aureus [9]) | MIC (Staphylococcus aureus [13]) | MIC (Staphylococcus aureus [16]) | MIC (Escherichia coli [27]) | MIC (Escherichia coli [29])
active: Activity (Escherichia coli [7]) | Activity (Staphylococcus aureus [18]) | Activity (Staphylococcus aureus [30]) | Activity (Escherichia coli [38])
32 µg/mL: MIC (Staphylococcus aureus [8]) | MIC (Klebsiella pneumoniae [37])
374 µg/mL: HC50 at 1 h [23]
128 µg/mL: MIC (Escherichia coli [20])
16 µg/mL: MIC (Escherichia coli [3]) | MIC (Escherichia coli [6]) | MIC (Escherichia coli [10]) | MIC (Klebsiella pneumoniae [11]) | MIC (Klebsiella pneumoniae [12]) | MIC (Klebsiella pneumoniae [17]) | MIC (Escherichia coli [22]) | MIC (Klebsiella pneumoniae [24]) | MIC (Klebsiella pneumoniae [32]) | MIC (Escherichia coli [34]) | MIC (Staphylococcus aureus [36])
> 128 µg/mL: MIC (Klebsiella pneumoniae [4]) | MIC (Klebsiella pneumoniae [5]) | MIC (Klebsiella pneumoniae [15]) | MIC (Klebsiella pneumoniae [25]) | MIC (Klebsiella pneumoniae [33])
8 µg/mL: MIC (Salmonella enterica) | MIC (Staphylococcus aureus [14]) | MIC (Escherichia coli [19]) | MIC (Escherichia coli [21]) | MIC (Escherichia coli [26]) | MIC (Klebsiella pneumoniae [39]) | MIC (Escherichia coli [40])

CCCCCCCC[N+](C)(C)CC(=O)Nc1ccc(C(=O)/C=C/c2cccc(Cl)c2)cc1.[Cl-]
4 µg/mL: MIC (Escherichia coli [3]) | MIC (Staphylococcus aureus [8]) | MIC (Escherichia coli [10]) | MIC (Klebsiella pneumoniae [11]) | MIC (Klebsiella pneumoniae [12]) | MIC (Salmonella enterica) | MIC (Klebsiella pneumoniae [17]) | MIC (Escherichia coli [19]) | MIC (Escherichia coli [21]) | MIC (Escherichia coli [22]) | MIC (Klebsiella pneumoniae [24]) | MIC (Escherichia coli [26]) | MIC (Escherichia coli [29]) | MIC (Klebsiella pneumoniae [32]) | MIC (Escherichia coli [34]) | MIC (Klebsiella pneumoniae [37]) | MIC (Klebsiella pneumoniae [39]) | MIC (Escherichia coli [40])
active: Activity (Escherichia coli [7]) | Activity (Staphylococcus aureus [18]) | Activity (Staphylococcus aureus [30]) | Activity (Escherichia coli [38])
2 µg/mL: MIC (Staphylococcus aureus [14]) | MIC (Staphylococcus aureus [28])
16 µg/mL: MIC (Escherichia coli [20]) | MIC (Escherichia coli [27])
8 µg/mL: MIC (Klebsiella pneumoniae [4]) | MIC (Klebsiella pneumoniae [5]) | MIC (Escherichia coli [6]) | MIC (Klebsiella pneumoniae [15]) | MIC (Klebsiella pneumoniae [25]) | MIC (Klebsiella pneumoniae [33]) | MIC (Staphylococcus aureus [36])
186 µg/mL: HC50 at 1 h [23]
1 µg/mL: MIC (Staphylococcus aureus [1]) | MIC (Staphylococcus aureus [13]) | MIC (Enterococcus faecalis) | MIC (Staphylococcus aureus [31]) | MIC (Escherichia coli [35])
0.5 µg/mL: MIC (Staphylococcus aureus [2]) | MIC (Staphylococcus aureus [9]) | MIC (Staphylococcus aureus [16])
